Laboratory results from article PMC2861555 (International journal of radiation biology, 2009).
Read-outs that look alike come from different tables or passages of the source. Marks after values point to notes of the source that are not given here.

Key:
rats = conditions: rats; ref Bergeron et al., 1993; cited from earlier work
[1] = type: in vivo, rat; conditions: for Bile/Urine (%): bile share of U excretion / Bile/Urine (%): urine share of U excretion / % Administered Dose Excreted: 24 h; for Reduction (%) of renal uranium vs control: 24 h post-metal; for % Administered Dose Excreted: bile + urine; for Renal Conc.: kidneys removed 24 h post-metal; for Kidney U Conc. / Liver U Conc. / Lung U Conc. / Spleen U Conc. / Bone (femur) U Conc.: tissue 24 h post-metal; for Bone (femur) U Conc.: bone + bone marrow
[2] = Multiple dose chelator administration in non-bile duct-cannulated; type: in vivo, rat; conditions: for % Administered Dose Excreted / Total U Excretion: urine + feces
In short: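 Intact rats got uranyl acetate 1 mg U kg−1 s.c. (left flank), then test compound or DTPA 300 µmol kg−1 s.c. (right flank) immediately and at 24-h intervals (4 doses). Rats were caged singly with chow and water ad libitum. Urine and feces were collected every 24 h. Kidneys and other tissues were taken 24 h after the last dose. Uranium was measured by ICP-MS in triplicate; data are mean ± SEM.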

[3] = 24 h after last of 4 daily s.c. doses of 300 µmol kg^−1
[4] = Day 1, 300 µmol kg^−1 s.c. daily x 4
[5] = Day 2, 300 µmol kg^−1 s.c. daily x 4
[6] = Day 3, 300 µmol kg^−1 s.c. daily x 4
[7] = Day 4, 300 µmol kg^−1 s.c. daily x 4

C[C@]1(C(=O)O)CSC(c2ncccc2O)=N1 [DFT, (S)-4,5-dihydro-2-(3-hydroxy-2-pyridinyl)-4-methyl-4-thiazolecarboxylic acid, reference compound]
nephrotoxicity (rats): severe nephrotoxicity

O=C(O)CN(CCN(CC(=O)O)CC(=O)O)CCN(CC(=O)O)CC(=O)O [DTPA, Diethylenetriaminepentaacetic acid, reference compound]
renal share of actinide excretion ([1]; route of actinide excretion, dose and route of chelator not stated at this place): 100% | Bile/Urine (%): bile share of U excretion ([1]; single dose 150 µmol kg^−1 SC): 2% | Bile/Urine (%): urine share of U excretion ([1]; single dose 150 µmol kg^−1 SC): 98% | Reduction (%) of renal uranium vs control ([1]; single dose 150 µmol kg^−1 SC): 44% | % Administered Dose Excreted ([1]; single dose 150 µmol kg^−1 SC): 27.6% | Renal Conc. ([1]; single dose 150 µmol kg^−1 SC): 47 ± 9 ^b µg g^−1 | Kidney U Conc. ([1]; single dose 150 µmol kg^−1 SC): 47 ± 9 ^b µg g^−1 | Liver U Conc. ([1]; single dose 150 µmol kg^−1 SC): 0.1 ± 0.0 ^b µg g^−1 | Lung U Conc. ([1]; single dose 150 µmol kg^−1 SC): 0.07 ± 0.01 ^b µg g^−1 | Spleen U Conc. ([1]; single dose 150 µmol kg^−1 SC): 0.15 ± 0.05 ^b µg g^−1 | Bone (femur) U Conc. ([1]; single dose 150 µmol kg^−1 SC): 3.1 ± 1.1 µg/g | Bile/Urine (%): bile share of U excretion ([1]; single dose 300 µmol kg^−1 PO): 0% | Bile/Urine (%): urine share of U excretion ([1]; single dose 300 µmol kg^−1 PO): 100% | Reduction (%) of renal uranium vs control ([1]; single dose 300 µmol kg^−1 PO): 36% | % Administered Dose Excreted ([1]; single dose 300 µmol kg^−1 PO): 21.2% | Renal Conc. ([1]; single dose 300 µmol kg^−1 PO): 54 ± 11 ^b µg g^−1 | Kidney U Conc. ([1]; single dose 300 µmol kg^−1 PO): 54 ± 11 ^b µg g^−1 | Liver U Conc. ([1]; single dose 300 µmol kg^−1 PO): 0.2 ± 0.0 µg/g | Lung U Conc. ([1]; single dose 300 µmol kg^−1 PO): 0.10 ± 0.02 ^b µg g^−1 | Spleen U Conc. ([1]; single dose 300 µmol kg^−1 PO): 0.13 ± 0.03 ^b µg g^−1 | Bone (femur) U Conc. ([1]; single dose 300 µmol kg^−1 PO): 4.3 ± 1.3 µg/g | Reduction (%) of renal uranium vs control [2, 3]: 39% | Renal Conc. [2, 3]: 19 ± 2 ^c µg g^−1 | Fecal U Excretion [2, 4]: 30 ± 19 µg/kg | Urine U Excretion ([2]; Day 1, 300 µmol kg^−1 s.c. daily x 4, first dose immediately post-U): 380 ± 55 µg/kg | % Administered Dose Excreted [2, 4]: 41.0% | Total U Excretion [2, 4]: 410 ± 56 µg/kg | Fecal U Excretion [2, 5]: 13 ± 9 µg/kg | Urine U Excretion [2, 5]: 43 ± 11 µg/kg | % Administered Dose Excreted [2, 5]: 5.6% | Total U Excretion [2, 5]: 56 ± 16 ^c µg kg^−1 | Fecal U Excretion [2, 6]: 13 ± 5 µg/kg | Urine U Excretion [2, 6]: 29 ± 6 µg/kg | % Administered Dose Excreted [2, 6]: 4.2% | Total U Excretion [2, 6]: 42 ± 5 µg/kg | Fecal U Excretion [2, 7]: 9 ± 5 µg/kg | Urine U Excretion [2, 7]: 14 ± 3 µg/kg | % Administered Dose Excreted [2, 7]: 2.3% | Total U Excretion [2, 7]: 23 ± 3 µg/kg | administered dose of uranium excreted at the end of four days (urine + feces) ([2]; cumulative over 4 days, 300 µmol kg^−1 s.c. daily x 4): 53%
